Data: ChEMBL document CHEMBL1156778, “Synthesis and structure-activity studies of biphenyl analogues of the tuberculosis drug (6S)-2-nitro-6-{[4-(trifluoromethoxy)benzyl]oxy}-6,7-dihydro-5H-imidazo[2,1-b][1,3]oxazine (PA-824)” (J Med Chem, 2010)
Values after ≈ are worked out from the molar mass of the structure shown.

What was measured:
Vero = assay: Cytotoxicity against african green monkey Vero cells after 72 hrs by MTS assay; type: cell-based; conditions: Chlorocebus sabaeus
Method in brief: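 VERO cells (CCL-81), 72 h exposure, tetrazolium dye read-out.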

[1] = system: Mycobacterium tuberculosis; assay: Antitubercular activity against Mycobacterium tuberculosis H37Rv in aerobic condition after 7 days by microplate alamar blue assay; type: functional; conditions: 168 h
Method in brief: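 M. tuberculosis H37Rv, replicating culture; 8-day microplate assay with Alamar blue added on day 7 to read growth. […] Mean of at least two independent determinations ± SD.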

[2] = system: Mycobacterium tuberculosis; assay: Antitubercular activity against Mycobacterium tuberculosis H37Rv in anaerobic condition after 7 days by low oxygen recovery assay; type: functional; conditions: 168 h
[3] = system: Mycobacterium tuberculosis; assay: Antitubercular activity against Mycobacterium tuberculosis H37Rv infected in BALB/c mouse measured per mouse at 100 mg/kg, po daily for 5 days a week for 3 weeks; type: functional
[4] = system: Mycobacterium tuberculosis; assay: Antitubercular activity against Mycobacterium tuberculosis H37Rv infected in BALB/c mouse assessed as ratio of lung CFU for compound to lung CFU for PA-824 at 100 mg/kg, po daily for 5 days a week for 3 weeks; type: functional
[5] = Metabolic stability in pooled human liver microsomes assessed as compound remaining after 1 hr by LC-MS-MS; type: ADME, Microsome; conditions: read-out: Stability
Method in brief: (§1)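 Test compound at 1 μM with pooled CD-1 mouse or human liver microsomes (0.5 mg/mL protein) and NADPH-regenerating system (3.3 mM MgCl2, 3.3 mM G6P, 0.4 U/mL G6PD, 1.3 mM NADP+) in 75 mM phosphate, pH 7.4, 0.5% DMSO, 37 °C. Stopped at 0 and 60 min with MeCN containing metoprolol internal standard. LC-MS/MS (ESI, SRM), duplicates. % remaining = 100 × mean peak-area ratio at 60 min / at 0 min.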

[6] = Metabolic stability in pooled CD1 mouse liver microsomes assessed as compound remaining after 1 hr by LC-MS-MS; type: ADME, Microsome; conditions: read-out: Stability; method in brief: as §1

| SMILES | IC50 (Vero) [µM] | MIC [1] [µM] | MIC [2] [µM] | CFU [3] | fold change (FC) [4] | remaining at 1 h [5] [%] | remaining at 1 h [6] [%] |
| --- | --- | --- | --- | --- | --- | --- | --- |
| O=[N+]([O-])c1cn2c(n1)OC[C@@H](OCc1cccc(-c3ccc(F)cc3)c1)C2 | > 125 | 0.077 (≈ 0.0284 µg/mL) | 3.8 (≈ 1.4 µg/mL) | – | – | – | – |
| O=[N+]([O-])c1cn2c(n1)OC[C@@H](OCc1ccccc1-c1cccc(F)c1)C2 | > 125 | 0.62 (≈ 0.229 µg/mL) | 3 (≈ 1.11 µg/mL) | – | – | – | – |
| COc1ccc(-c2ccccc2CO[C@@H]2COc3nc([N+](=O)[O-])cn3C2)cc1F | > 125 | 1.8 (≈ 0.719 µg/mL) | 3.8 (≈ 1.52 µg/mL) | – | – | – | – |
| NC(=O)c1ccc(-c2ccc(CO[C@@H]3COc4nc([N+](=O)[O-])cn4C3)cc2)cc1 | > 125 | 2.1 (≈ 0.828 µg/mL) | 15 (≈ 5.92 µg/mL) | – | – | – | – |
| O=[N+]([O-])c1cn2c(n1)OC[C@@H](OCc1ccccc1-c1ccc(OC(F)(F)F)cc1)C2 | > 125 | 2.3 (≈ 1 µg/mL) | 4.3 (≈ 1.87 µg/mL) | – | – | – | – |
| O=[N+]([O-])c1cn2c(n1)OC[C@@H](OCc1ccc(-c3ccc(O)cc3)cc1)C2 | > 125 | 0.64 (≈ 0.235 µg/mL) | 4.3 (≈ 1.58 µg/mL) | – | – | – | – |
| O=[N+]([O-])c1cn2c(n1)OC[C@@H](OCc1ccc(-c3ccc(OC(F)(F)F)cc3)cc1)C2 | > 125 | 0.035 (≈ 0.0152 µg/mL) | 1.3 (≈ 0.566 µg/mL) | <2 | >205 | – | – |
| O=[N+]([O-])c1cn2c(n1)OC[C@@H](OCc1cccc(-c3ccc(OCCCN4CCOCC4)cc3)c1)C2 | > 125 | 0.69 (≈ 0.341 µg/mL) | 11 (≈ 5.44 µg/mL) | – | – | – | – |
| O=[N+]([O-])c1cccc(-c2ccc(CO[C@@H]3COc4nc([N+](=O)[O-])cn4C3)cc2)c1 | > 125 | 0.13 (≈ 0.0515 µg/mL) | 0.76 (≈ 0.301 µg/mL) | – | – | – | – |
| O=[N+]([O-])c1cn2c(n1)OC[C@@H](OCc1ccc(-c3ccc(OC(F)(F)F)c(Cl)c3)cc1)C2 | > 125 | 0.03 (≈ 0.0141 µg/mL) | 0.9 (≈ 0.423 µg/mL) | 6.4 | 281 | 90 | 84 |
| CSc1ccc(-c2ccccc2CO[C@@H]2COc3nc([N+](=O)[O-])cn3C2)cc1 | > 125 | 1.3 (≈ 0.517 µg/mL) | 3.4 (≈ 1.35 µg/mL) | – | – | – | – |
| COc1cccc(-c2ccc(CO[C@@H]3COc4nc([N+](=O)[O-])cn4C3)cc2)c1 | > 125 | 0.27 (≈ 0.103 µg/mL) | 1.9 (≈ 0.725 µg/mL) | – | – | – | – |
| O=[N+]([O-])c1cn2c(n1)OC[C@@H](OCc1ccc(-c3cccc(OCCCO)c3)cc1)C2 | > 125 | 0.18 (≈ 0.0766 µg/mL) | 3.2 (≈ 1.36 µg/mL) | – | – | – | – |
| N#Cc1cccc(-c2ccccc2CO[C@@H]2COc3nc([N+](=O)[O-])cn3C2)c1 | > 125 | 0.8 (≈ 0.301 µg/mL) | 8.2 (≈ 3.09 µg/mL) | – | – | – | – |
| O=Cc1ccc(-c2ccc(CO[C@@H]3COc4nc([N+](=O)[O-])cn4C3)cc2)cc1 | > 125 | 0.2 (≈ 0.0759 µg/mL) | 1 (≈ 0.379 µg/mL) | – | – | – | – |
| O=[N+]([O-])c1cn2c(n1)OC[C@@H](OCc1cccc(-c3ccc(OC(F)(F)F)cc3)c1)C2 | > 125 | 0.11 (≈ 0.0479 µg/mL) | 2.2 (≈ 0.958 µg/mL) | – | – | – | – |
| O=[N+]([O-])c1cn2c(n1)OC[C@@H](OCc1ccc(-c3ccccc3Cl)cc1)C2 | > 125 | 0.15 (≈ 0.0579 µg/mL) | 1.5 (≈ 0.579 µg/mL) | – | – | – | – |
| O=[N+]([O-])c1cn2c(n1)OC[C@@H](OCc1ccccc1-c1ccccc1)C2 | > 125 | 0.64 (≈ 0.225 µg/mL) | 2.5 (≈ 0.878 µg/mL) | – | – | – | – |
| COc1ccc(-c2cccc(CO[C@@H]3COc4nc([N+](=O)[O-])cn4C3)c2)cc1F | > 125 | 0.19 (≈ 0.0759 µg/mL) | 2.2 (≈ 0.879 µg/mL) | – | – | – | – |
| O=[N+]([O-])c1cn2c(n1)OC[C@@H](OCc1ccc(-c3cccc(-c4ccccc4)c3)cc1)C2 | > 125 | 0.31 (≈ 0.133 µg/mL) | 0.88 (≈ 0.376 µg/mL) | – | – | – | – |
| O=[N+]([O-])c1cn2c(n1)OC[C@@H](OCc1ccc(-c3ccc(C(F)(F)F)cc3Cl)cc1)C2 | > 125 | 0.03 (≈ 0.0136 µg/mL) | 1.4 (≈ 0.635 µg/mL) | 540 | 7.2 | 92 | 93 |
| CC(=O)c1ccc(-c2cccc(CO[C@@H]3COc4nc([N+](=O)[O-])cn4C3)c2)cc1 | > 125 | 0.3 (≈ 0.118 µg/mL) | 1.9 (≈ 0.747 µg/mL) | – | – | – | – |
| COc1cc(C)c(-c2ccc(CO[C@@H]3COc4nc([N+](=O)[O-])cn4C3)cc2)c(C)c1 | > 125 | 0.58 (≈ 0.237 µg/mL) | 0.94 (≈ 0.385 µg/mL) | – | – | – | – |
| O=[N+]([O-])c1cn2c(n1)OC[C@@H](OCc1ccc(-c3ccc(OCCO)cc3)cc1)C2 | > 125 | 0.55 (≈ 0.226 µg/mL) | 3.3 (≈ 1.36 µg/mL) | – | – | – | – |
| O=[N+]([O-])c1cn2c(n1)OC[C@@H](OCc1cccc(-c3cccc(OCCCN4CCOCC4)c3)c1)C2 | > 125 | 1.4 (≈ 0.692 µg/mL) | 11 (≈ 5.44 µg/mL) | – | – | – | – |
| O=[N+]([O-])c1cn2c(n1)OC[C@@H](OCc1ccc(OC(F)(F)F)cc1)C2 [PRETOMANID] | > 125 | 0.5 (≈ 0.18 µg/mL) | 2.6 (≈ 0.934 µg/mL) | – | 1 | 82 | – |
